The text below walks through data of ChEMBL document CHEMBL3751796, “Structure-Based Discovery of Novel Cyclophilin A Inhibitors for the Treatment of Hepatitis C Virus Infections” (J Med Chem, 2015).

Data set [1] concerns Hepatitis C virus. Put plainly: Antiviral activity against HCV genotype 1b Con1 infected in human Huh7.5 cells assessed as stimulation of IRF9 expression at 2 uM incubated up to 96 hrs by Western blot analysis. It is filed as functional, organism-based. The note with it: Hepacivirus hominis, isolate Con1, Huh-7, TDE = time-dependent effect.
For data set [2], the system named is Hepatitis C virus. Put plainly: Antiviral activity against HCV infected in human Huh7.5 cells assessed as inhibition of IL-8 level by ELISA in presence of ribavirin. It is filed as functional, organism-based. The conditions noted are these: Hepacivirus hominis; Huh-7.
In data set [3] the target is T1, Peptidyl-prolyl cis-trans isomerase B (Homo sapiens, UniProt P23284). Put plainly: Dissociation rate to Cyclophilin B (unknown origin) by surface plasmon resonance analysis.
The subject of data set [4] is Hepatitis C virus. As to the kind of experiment: Antiviral activity against HCV genotype 1b Con1 infected in human Huh7.5 cells assessed as upregulation of IFN-alpha mRNA expression incubated up to 96 hrs by qRT-PCR method. It is filed as functional, organism-based. The conditions noted are these: Hepacivirus hominis; isolate Con1; Huh-7. The method in brief:
(§1)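 mRNA measured by SYBR Green qRT-PCR using the 2^−ΔΔCT method, normalized to GAPDH and expressed as fold change vs controls.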

In data set [5] the target is T1, Peptidyl-prolyl cis-trans isomerase B.
Data set [6] deals with Hepatitis C virus. Put plainly: Antiviral activity against HCV genotype 2a JFH1 infected in human Huh7.5 cells expressing GFP-fused NS5A measured 72 hrs post infection by hoechst 33342 staining based confocal microscopy. The class given is functional, organism-based, Hepacivirus hominis. The note with it: JFH-1, Huh-7, 72 h.
Data set [7] deals with Mus musculus. Put plainly: Toxicity in BALB/c mouse assessed as changes in body weight at 50 mg/kg, iv for 2 weeks. It is filed as organism-based. The conditions noted are these: in vivo, 336 h.
A short description of data set [8]: Selectivity index, ratio of CC50 for mock-infected human Huh7.5 cells to EC50 for recombinant HCV genotype 2a JFH1. Also noted: species or system Huh-7. The method in brief:
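Huh7.5 cells infected with JFH1-Luc virus (MOI 0.004, 5 h, 37 °C) in the presence of 3-fold serial dilutions. EC50 came from Renilla luciferase on day 3. CC50 came from MTT viability of mock-infected Huh7.5 cells treated in parallel. SI = CC50/EC50.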

In data set [9] the test system is Mus musculus. Put plainly: Nephrotoxicity in BALB/c mouse assessed as changes in serum creatinine level at 50 mg/kg, iv for 2 weeks. The conditions noted are these: in vivo, 336 h. It is filed as toxicity, organism-based.
In data set [10] the test system is Hepatitis C virus. Put plainly: Antiviral activity against HCV genotype 1b Con1 infected in human Huh7.5 cells assessed as stimulation of STAT2 mRNA expression at 2 uM incubated up to 96 hrs by qRT-PCR method. It is filed as functional, organism-based. The conditions noted are these: Hepacivirus hominis, isolate Con1, Huh-7, TDE = time-dependent effect. The method, boiled down: as §1

The subject of data set [11] is Hepatitis C virus. Put plainly: Antiviral activity against HCV infected in human Huh7.5 cells assessed as inhibition of HCV-specific RNA by qRT-PCR method in presence of ribavirin. It is filed as functional, organism-based. The note with it: Hepacivirus hominis; Huh-7.
Data set [12] is filed under the species Mus musculus. As to the kind of experiment: Activation of calcium-dependent calcineurin phosphatase activity in ionomycin-stimulated BALB/c mouse splenocytes assessed as nuclear translocation of NFAT1 at 5 uM preincubated for 20 hrs followed by ionomycin stimulation measured after 4 hrs by DAPI staining based confocal microscopy. The method, boiled down:
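Splenocytes were pretreated 20 h, then stimulated with ionomycin 1 μg/mL for 4 h. Fixed in 3.7% formaldehyde, permeabilized with 0.5% Triton X-100, and incubated overnight at 4 °C with anti-NFAT1 (1:100, 3% BSA). Alexa 546 secondary 1:200 for 2 h, DAPI counterstain, then confocal imaging of NFAT1 localization.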

Data set [13] concerns Hepatitis C virus. As to the kind of experiment: Antiviral activity against HCV genotype 1b Con1 infected in human Huh7.5 cells assessed as inhibition of NS5A expression in membrane fractions at 2 uM by Western blot analysis. It is filed as functional, organism-based. The note with it: Hepacivirus hominis, isolate Con1, Huh-7. The method in brief: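 Con1b replicon cells treated with 2 μM. Total lysates, and a membrane fraction prepared by hypotonic buffer, dounce homogenization, 220g spin and then 68 000g for 1 h at 4 °C, analyzed by Western blot for NS5A and NS5B.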

Data set [14] relates to Hepatitis C virus. As to the kind of experiment: Antiviral activity against HCV genotype 1b Con1 infected in human Huh7.5 cells expressing GFP-fused NS5A measured 72 hrs post infection by hoechst 33342 staining based confocal microscopy. It is filed as functional, organism-based, Hepacivirus hominis. The note with it: isolate Con1, Huh-7, 72 h. The method in brief: (§2)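 Huh7 replicon cells expressing NS5A-GFP seeded at 2 × 10^3/well and left overnight, then given serially diluted compound. At 72 h, fixed in 2% PFA and nuclei stained with Hoechst 33342 (10 μg/mL). Automated confocal imaging: GFP-positive cells give activity, nuclei counts give cytotoxicity. EC50/CC50 from nonlinear regression.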

In data set [15] the test system is Hepatitis C virus. As to the kind of experiment: Antiviral activity against HCV genotype 1b Con1 infected in human Huh7.5 cells assessed as stimulation of OAS1 mRNA expression at 2 uM incubated up to 96 hrs by qRT-PCR method. The conditions noted are these: Hepacivirus hominis, isolate Con1, Huh-7, TDE = time-dependent effect. The class given is functional, organism-based. The method, boiled down: as §1

Data set [16] can be described thus: Cytotoxicity against HCV genotype 1b Con1 infected human Huh7.5 cells expressing GFP-fused NS5A assessed as reduction in cell viability measured 72 hrs post infection by hoechst 33342 staining based confocal microscopy. Also noted: species or system Huh-7. The method in brief: as §2
Data set [17] concerns Hepatitis C virus. As to the kind of experiment: Antiviral activity against HCV genotype 1b Con1 infected in human Huh7 cells xenografted in immunodeficient NOD/SCID mouse assessed as inhibition of NS5B expression in liver at 50 mg/kg, ip up to 14 days by DAPI staining based confocal microscopy. It is filed as functional, organism-based. The note with it: Hepacivirus hominis, isolate Con1, Huh-7.

The test system of data set [18] is Hepatitis C virus. Put plainly: Antiviral activity against HCV genotype 1b Con1 infected in human Huh7.5 cells assessed as reduction of IL-8 mRNA expression at 2 uM incubated up to 96 hrs by qRT-PCR method. The class given is functional, organism-based. The conditions noted are these: Hepacivirus hominis, isolate Con1, Huh-7, TDE = time-dependent effect. The method in brief:
as §1

Data set [19] deals with Hepatitis C virus. As to the kind of experiment: Antiviral activity against HCV genotype 1b Con1 infected in human Huh7.5 cells assessed as inhibition of NS5A expression at 2 uM by DAPI staining based confocal microscopy. It is filed as functional, organism-based. The conditions noted are these: Hepacivirus hominis, isolate Con1, Huh-7. The method, boiled down:
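Con1b replicon cells treated at 2 μM. Stained with Alexa red anti-NS5A and Alexa green anti-NS5B antibodies plus DAPI, then imaged by confocal microscopy for colocalization. Images representative of at least three experiments.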

In data set [20] the test system is Hepatitis C virus. As to the kind of experiment: Antiviral activity against HCV genotype 1b Con1 infected in human Huh7 cells xenografted in immunodeficient NOD/SCID mouse assessed as inhibition of NS5B expression in liver at 50 mg/kg, ip up to 14 days by Western blot analysis. It is filed as functional, organism-based. The note with it: Hepacivirus hominis, isolate Con1, Huh-7.

For data set [21], the system named is Hepatitis C virus. As to the kind of experiment: Antiviral activity against HCV genotype 1b Con1 infected in human Huh7.5 cells assessed as upregulation of IFN-alpha expression incubated up to 96 hrs by ELISA. The class given is functional, organism-based. The conditions noted are these: Hepacivirus hominis; isolate Con1; Huh-7. The method in brief:
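Con1b replicon cells, 2 × 10^6/well, treated with 2 μM for up to 4 days at 37 °C. Pooled culture media assayed for IL-8 and IFN-α by ELISA.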

Data set [22] relates to Mus musculus. Put plainly: Toxicity in NOD/SCID mouse assessed as body weight change at 50 mg/kg, ip measured up to 14 days. It is filed as organism-based. The note with it: in vivo, 336 h.
Data set [23] is filed under the species Mus musculus. As to the kind of experiment: Activation of calcium-dependent calcineurin phosphatase activity in ionomycin-stimulated BALB/c mouse splenocytes assessed as dephosphorylation of NFAT1 at 1 to 10 uM preincubated for 20 hrs followed by ionomycin stimulation measured after 4 hrs by Western blot analysis. The method in brief: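 Mouse splenocytes, 2 × 10^6/well, exposed to compound for 20 h at 37 °C, then ionomycin 1 μg/mL for 4 h. Lysed on ice for 10 min and spun at 19 000g. NFAT phosphorylation status in the supernatant read by Western blot with anti-NFATc1 antibody.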

Activity calls are given as the source filed them. The calls are words filed in the database; no cut-off is given here.

T1 sequence (P23284 whole entry): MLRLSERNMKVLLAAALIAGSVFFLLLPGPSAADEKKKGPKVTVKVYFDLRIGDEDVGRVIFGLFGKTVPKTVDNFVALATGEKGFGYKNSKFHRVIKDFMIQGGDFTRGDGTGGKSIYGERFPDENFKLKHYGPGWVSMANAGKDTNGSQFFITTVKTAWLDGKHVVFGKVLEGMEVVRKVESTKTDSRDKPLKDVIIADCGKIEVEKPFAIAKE

Turning to `COc1cc(C(C(=O)NC2CCCCC2)N(C(=O)Cc2c[nH]c3ccccc23)c2ccc(C(C)C)cc2)cc(OC)c1OC` (stereo not drawn), the Activity entry was “tde” in data set [1]; “Non-toxic” in data set [7]; “Non-toxic” in data set [9]; “tde” in [10]; “tde” in data set [15]; “tde” in [18]. For the same molecule, in data set [22], the Activity result is reported as “Non-toxic”. The inhibition result in [2], in data set [11], in data set [13], in [17], in data set [19] and in [20] was “Active” in each case. The same molecule came in with a koff in data set [3] of 8.25 ×10⁻⁴ /s. Also, the result in [4], in data set [12], in [21] and in [23] was Active. Besides, binding in data set [5] was characterised by a dissociation constant (Kd) of 2100 nM. Moreover, the EC50 in [6] came to 1120 nM; in data set [14] it was 730 nM. Besides, in data set [8], the “Ratio CC50/EC50” value was over 19.2. Further, the CC50 at 72 h in data set [16] is 12400 nM.
